ChEMBL document CHEMBL1138779, “Antitumor agents. 234. Design, synthesis, and biological evaluation of novel 4beta-[(4' '-benzamido)-amino]-4'-o-demethyl-epipodophyllotoxin derivatives” (2004)
≈ marks a conversion by molar mass, not a printed value. Where “and” joins values, the source holds several entries; their conditions need not be identical. Equal values may be shown once. Calls of active or inactive are those of the source. The rule behind the calls is not given here.

Columns and labels:
KB [1] = assay: Dose required to cause reduction in human nasopharyngeal KB cancer cells after 3 days incubation; assay type: functional; conditions: 72 h, read-out: ED50 (the source's name)
In short: (§1)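 Cells grown at 37 °C, humidified 5% CO2, in RPMI-1640 with 25 mM HEPES, […], 10% (v/v) FBS and 100 µg/mL kanamycin. Drug exposure for 3 days. ED50 (concentration giving 50% reduction in cell number) interpolated from dose–response data. Triplicate tests, variation no more than 5%; independent ED50 determinations varied no more than 30%.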

KB [2] = assay: Dose required for reduction in human nasopharyngeal KB-7d cancer cells after 3 days incubation; assay type: functional; conditions: 72 h, read-out: ED50 (the source's name); in short: as §1
KB [3] = assay: Ratio of ED50 for KB-7d cells to that of KB cells; assay type: functional, Homo sapiens
In short: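 Relative resistance (fold) taken as ED50 against KB-7d divided by ED50 against KB. Both values come from 3-day drug exposure, with ED50 interpolated from dose–response data as the concentration reducing cell number by 50%.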

[4] = target: T1, DNA topoisomerase II (Homo sapiens) (UniProt P11388+Q02880); assay: Percentage of protein-linked DNA breaks in KB cells by [3H]thymidine incorporation; assay type: functional, cell-based; set-up: concentration or dose not given beside the values
In short: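 KB cells labelled overnight with 0.5 µCi/mL [methyl-3H]thymidine ([…]), chased 2 h, then treated in duplicate with compound at 10 µg/mL for 1 h. Protein-associated DNA breaks measured as potassium–SDS precipitable radioactivity. Values expressed relative to VP-16 control set at 100%.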

[5] = target: T1, DNA topoisomerase II (Homo sapiens); assay: Percentage of protein-linked DNA breaks in KB cells by [3H]thymidine incorporation at 5 ug/mL; assay type: functional, cell-based
In short: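 [3H]thymidine-prelabelled KB cells (0.5 µCi/mL, overnight, 2 h chase) treated in duplicate with compound at 5 µg/mL for 1 h. Protein-linked DNA breaks read as potassium–SDS precipitable radioactivity, given as percent of the VP-16 control set at 100%.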

1A9/ptx-10 = assay: Dose required for reduction in paclitaxel resistant human ovarian 1A9-PTX10 cancer cells after 3 days incubation; assay type: functional; conditions: 1A9/ptx-10, 72 h, read-out: ED50 (the source's name); in short: as §1
U-87 MG = assay: Dose required for reduction in human glioblastoma U-87-MG cancer cells after 3 days incubation; assay type: functional, U-87MG ATCC; conditions: 72 h, read-out: ED50 (the source's name); in short: as §1
KB [6] = assay: Dose required for reduction in etoposide resistant human nasopharyngeal KB-7d cancer cells after 3 days incubation; assay type: functional; conditions: 72 h, read-out: ED50 (the source's name); in short: as §1
MCF7 = assay: Dose required for reduction in human breast MCF-7 cancer cells after 3 day incubation; assay type: functional; conditions: MCF7, 72 h, read-out: ED50 (the source's name); in short: as §1
A549 = assay: Dose required for reduction in human lung A549 cancer cells after 3 days incubation; assay type: functional; conditions: A549, 72 h, read-out: ED50 (the source's name); in short: as §1
HCT-8 = assay: Dose required for reduction in human ileocecal HCT-8 cancer cells after 3 day incubation; assay type: functional; conditions: HCT-8, 72 h, read-out: ED50 (the source's name); in short: as §1
CAKI-1 [7] = assay: Dose required for reduction in human renal CAKI-1 cancer cells after 3 days incubation; assay type: functional; conditions: CAKI-1, 72 h, read-out: ED50 (the source's name); in short: as §1
1A9 = assay: Dose required to cause reduction in human ovarian 1A9 cancer cells after 3 days incubation; assay type: functional; conditions: 1A9, 72 h, read-out: ED50 (the source's name); in short: as §1
PC-3 = assay: Dose required for reduction in human prostate PC-3 cancer cells after 3 days incubation; assay type: functional; conditions: PC-3, 72 h, read-out: ED50 (the source's name); in short: as §1
KB [8] = assay: Dose required for reduction in camptothecin resistant human nasopharyngeal KB cancer cells after 3 days incubation; assay type: functional; conditions: 72 h, read-out: ED50 (the source's name); in short: as §1
KB [9] = assay: Dose required for reduction in vincristine resistant human nasopharyngeal KB-VIN cancer cells after 3 days incubation; assay type: functional; conditions: 72 h, read-out: ED50 (the source's name); in short: as §1
CAKI-1 [10] = assay: Dose required for reduction in human renal CAKI-1 cancer cells after 3 days incubation; NA = not applicable; assay type: functional, cell-based; in short: as §1
KB [11] = assay: Dose required to cause reduction in human nasopharyngeal KB-7d cancer cells after 3 days incubation; assay type: functional; conditions: 72 h, read-out: ED50 (the source's name); in short: as §1

Structure (SMILES)	EC50 (KB [1])	EC50 (KB [2])	Relative resistance (KB [3])	Activity [4]	Activity [5]	EC50 (1A9/ptx-10)	EC50 (U-87 MG)	EC50 (KB [6])	EC50 (MCF7)	EC50 (A549)	EC50 (HCT-8)	EC50 (CAKI-1 [7])	EC50 (1A9)	EC50 (PC-3)	EC50 (KB [8])	EC50 (KB [9])	ED50 (CAKI-1 [10])	EC50 (KB [11])
COc1cc([C@@H]2c3cc4c(cc3[C@@H](Nc3ccc(C(=O)NCCc5ccc(O)cc5)cc3)[C@H]3COC(=O)[C@H]23)OCO4)cc(OC)c1O	0.02 µg/mL	0.8 µg/mL (≈ 1.25 µM)	32	368%	275%													
COC(=O)[C@H](Cc1ccccc1)NC(=O)c1ccc(N[C@@H]2c3cc4c(cc3[C@@H](c3cc(OC)c(O)c(OC)c3)[C@H]3C(=O)OC[C@@H]32)OCO4)cc1	0.55 µg/mL and 1.4 µM	1 µg/mL (≈ 1.47 µM)	1.8	226%		1.7 µM	87.1 µM	1.7 µM	9.6 µM	1.2 µM	3.8 µM	> 100 µM	0.36 µM	> 100 µM	3.7 µM	4.2 µM		
COC(=O)[C@H](Cc1c[nH]c2ccccc12)NC(=O)c1ccc(N[C@@H]2c3cc4c(cc3[C@@H](c3cc(OC)c(O)c(OC)c3)[C@H]3C(=O)OC[C@@H]32)OCO4)cc1	0.5 µg/mL	2.5 µg/mL (≈ 3.47 µM)	5	58%														
COc1cc([C@@H]2c3cc4c(cc3[C@@H](Nc3ccc(C(=O)NCC(=O)OCc5ccccc5)cc3)[C@H]3COC(=O)[C@H]23)OCO4)cc(OC)c1O	0.5 µg/mL and 860 nM	0.3 µg/mL (≈ 0.45 µM)	0.6	178%		0.78 µM	16.9 µM	2.6 µM	2.3 µM	0.61 µM	3.5 µM	> 100 µM	0.12 µM	> 100 µM	1.3 µM	38.9 µM		
COC(=O)[C@H](Cc1ccc(O)c(O)c1)NC(=O)c1ccc(N[C@@H]2c3cc4c(cc3[C@@H](c3cc(OC)c(O)c(OC)c3)[C@H]3C(=O)OC[C@@H]32)OCO4)cc1	1 µg/mL	5.5 µg/mL (≈ 7.72 µM)	5.5	33%														
COc1cc([C@@H]2c3cc4c(cc3[C@@H](Nc3ccc(NC(=O)[C@@H](Cc5ccc(O)cc5)NC(=O)OCc5ccccc5)cc3)[C@H]3COC(=O)[C@H]23)OCO4)cc(OC)c1O	0.49 µM					0.92 µM	> 100 µM		1.9 µM	0.77 µM	> 100 µM		0.0086 µM	> 100 µM		> 100 µM	inactive	
COC(=O)[C@H](CCSC)NC(=O)c1ccc(N[C@@H]2c3cc4c(cc3[C@@H](c3cc(OC)c(O)c(OC)c3)[C@H]3C(=O)OC[C@@H]32)OCO4)cc1	0.8 µg/mL and 1.9 µM	2.4 µg/mL (≈ 3.61 µM)	3	295%		2.1 µM	45.2 µM	5.6 µM	9.3 µM	2 µM	11.4 µM	> 100 µM	0.12 µM	82.7 µM	3.3 µM	65.3 µM		
COc1cc([C@@H]2c3cc4c(cc3[C@@H](NC(=O)[C@@H](N)Cc3ccc(O)cc3)[C@H]3COC(=O)[C@H]23)OCO4)cc(OC)c1O	18.8 µM					> 5 µM	> 100 µM	30.2 µM	41.7 µM	54.3 µM	> 100 µM		3.3 µM	> 100 µM	44.8 µM	> 100 µM	inactive	
COc1cc([C@@H]2c3cc4c(cc3[C@@H](NC(=O)[C@H](Cc3ccc(O)cc3)NC(=O)OCc3ccccc3)[C@H]3COC(=O)[C@H]23)OCO4)cc(OC)c1O	3.9 µM					5 µM	100 µM	11.9 µM	17.4 µM	15.9 µM	77.7 µM	> 100 µM	0.94 µM	94.8 µM	9 µM	> 100 µM		
COc1cc([C@@H]2c3cc4c(cc3[C@@H](Nc3ccc(C(=O)N[C@@H](Cc5c[nH]c6ccccc56)C(=O)O)cc3)[C@H]3COC(=O)[C@H]23)OCO4)cc(OC)c1O	4 µg/mL	8 µg/mL (≈ 11.3 µM)	2	7%														
COc1cc([C@@H]2c3cc4c(cc3[C@@H](Nc3ccc(C(=O)N[C@@H](C)C(=O)OCc5ccccc5)cc3)[C@H]3COC(=O)[C@H]23)OCO4)cc(OC)c1O	0.5 µg/mL and 900 nM	0.25 µg/mL (≈ 0.367 µM)	0.5	210%		0.2 µM	8 µM	1.4 µM	1.6 µM	0.7 µM	2.4 µM	> 100 µM	0.05 µM	3.8 µM	1.7 µM	10.4 µM		
COc1cc([C@@H]2c3cc4c(cc3[C@@H](Nc3ccc(C(=O)N[C@H](C)C(=O)OCc5ccccc5)cc3)[C@H]3COC(=O)[C@H]23)OCO4)cc(OC)c1O	0.1 µg/mL and 1 µM	0.25 µg/mL (≈ 0.367 µM)	2.5	133%		1.2 µM	39.9 µM	0.67 µM	2.7 µM	0.47 µM	2.2 µM	> 100 µM	0.057 µM	> 100 µM	1.9 µM	3.7 µM		
COc1cc([C@@H]2c3cc4c(cc3[C@@H](Nc3ccc(C(=O)NCCc5ccccc5)cc3)[C@H]3COC(=O)[C@H]23)OCO4)cc(OC)c1O	0.03 µg/mL	0.5 µg/mL (≈ 0.803 µM)	14		227%													
COC(=O)[C@H](Cc1c[nH]cn1)NC(=O)c1ccc(N[C@@H]2c3cc4c(cc3[C@@H](c3cc(OC)c(O)c(OC)c3)[C@H]3C(=O)OC[C@@H]32)OCO4)cc1	0.23 µg/mL and 7.6 µM	2.2 µg/mL (≈ 3.28 µM)	9.6	122%		4 µM	> 100 µM	14.7 µM	29.8 µM	16.1 µM	66 µM	> 100 µM	0.69 µM	> 100 µM	17.6 µM	11.1 µM		
COc1cc([C@@H]2c3cc4c(cc3[C@@H](O[C@@H]3O[C@@H]5CO[C@@H](C)O[C@H]5[C@H](O)[C@H]3O)[C@H]3COC(=O)[C@H]23)OCO4)cc(OC)c1O [ETOPOSIDE]	0.5 µg/mL and 300 nM		>20	100%	100%	> 5 µM	73.6 µM	17.2 µM	62.2 µM	10.6 µM	62.9 µM	> 100 µM	0.15 µM	> 100 µM	7 µM	> 100 µM		> 10 µg/mL
COC(=O)[C@H](Cc1ccc(O)cc1)NC(=O)c1ccc(N[C@@H]2c3cc4c(cc3[C@@H](c3cc(OC)c(O)c(OC)c3)[C@H]3C(=O)OC[C@@H]32)OCO4)cc1	1.9 µg/mL	5 µg/mL (≈ 7.18 µM)	2.6	76%														
COc1cc([C@@H]2c3cc4c(cc3[C@@H](Nc3ccc([N+](=O)[O-])cc3)[C@H]3COC(=O)[C@H]23)OCO4)cc(OC)c1O	0.2 µg/mL	2 µg/mL (≈ 3.84 µM)	10	244%	218%													
COC(=O)[C@@H](Cc1c[nH]c2ccccc12)NC(=O)c1ccc(N[C@@H]2c3cc4c(cc3[C@@H](c3cc(OC)c(O)c(OC)c3)[C@H]3C(=O)OC[C@@H]32)OCO4)cc1	0.06 µg/mL and 440 nM	0.4 µg/mL (≈ 0.556 µM)	6.2	121%		0.35 µM	94.3 µM	3.5 µM	3.6 µM	0.63 µM	3.4 µM	> 100 µM	0.02 µM	> 100 µM	0.28 µM	54.9 µM		
